Experimental data as given in ChEMBL document CHEMBL1157912, “Impact of nature and length of linker incorporated in agonists on toll-like receptor 9-mediated immune responses” (J Med Chem, 2010).

Columns and labels:
[1] = target: T1, Toll-like receptor 9 (Mus musculus) (UniProt Q9EQU3); experiment: Activation of mouse TLR9 expressed in HEK293 cells assessed as induction of NF-kappaB activity after 18 hrs by SEAP assay; assay type: cell-based
T1 sequence (whole entry): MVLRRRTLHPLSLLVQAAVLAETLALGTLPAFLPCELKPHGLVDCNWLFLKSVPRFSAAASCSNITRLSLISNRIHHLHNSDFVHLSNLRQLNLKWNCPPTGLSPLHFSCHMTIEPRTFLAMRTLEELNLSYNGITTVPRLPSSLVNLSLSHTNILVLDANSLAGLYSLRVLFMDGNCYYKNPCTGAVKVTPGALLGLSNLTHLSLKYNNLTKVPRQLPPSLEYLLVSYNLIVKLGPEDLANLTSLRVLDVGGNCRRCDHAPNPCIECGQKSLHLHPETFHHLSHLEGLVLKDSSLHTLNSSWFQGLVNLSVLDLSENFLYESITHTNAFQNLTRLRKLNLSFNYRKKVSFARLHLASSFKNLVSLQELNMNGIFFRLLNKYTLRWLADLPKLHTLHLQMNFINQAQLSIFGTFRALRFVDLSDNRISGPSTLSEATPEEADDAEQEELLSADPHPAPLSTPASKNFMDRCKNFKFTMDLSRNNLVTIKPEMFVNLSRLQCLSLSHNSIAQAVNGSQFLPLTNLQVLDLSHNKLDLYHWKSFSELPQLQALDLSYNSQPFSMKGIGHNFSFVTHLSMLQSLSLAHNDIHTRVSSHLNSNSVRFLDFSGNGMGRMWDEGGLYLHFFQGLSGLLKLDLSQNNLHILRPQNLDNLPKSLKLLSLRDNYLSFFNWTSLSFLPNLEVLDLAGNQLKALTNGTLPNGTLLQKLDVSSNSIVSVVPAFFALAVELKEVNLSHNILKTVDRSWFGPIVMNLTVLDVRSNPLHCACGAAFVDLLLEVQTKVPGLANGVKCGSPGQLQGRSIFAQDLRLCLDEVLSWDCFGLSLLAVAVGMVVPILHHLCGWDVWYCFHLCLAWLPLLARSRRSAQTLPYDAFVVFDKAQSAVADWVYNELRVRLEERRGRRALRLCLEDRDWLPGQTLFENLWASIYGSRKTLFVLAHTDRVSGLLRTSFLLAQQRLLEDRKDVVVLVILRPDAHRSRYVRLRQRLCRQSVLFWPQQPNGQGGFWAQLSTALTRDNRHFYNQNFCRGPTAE
Summary of the method: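 HEK293 cells stably expressing mouse TLR9 were grown in DMEM with 10% heat-inactivated FBS. At 80% confluence they were transiently transfected with a SEAP reporter plasmid (100 ng/well, lipofectamine) for 6 h. Medium was then replaced and agonists were added for 18 h. Supernatant SEAP was read with QuantiBlue substrate at 620-645 nm. Results are expressed as fold NF-κB activity over PBS control.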

[2] = target: T1, Toll-like receptor 9 (Mus musculus); experiment: Induction of TLR9-mediated IL6 production in C57BL/6 mouse spleen cells after 24 hrs by ELISA; assay type: cell-based
Summary of the method: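 C57BL/6 mouse spleen cells were cultured with agonists at 0.1, 0.3, 1, 3 and 10 μg/mL for 24 h. Secreted IL-12 and IL-6 in the supernatants were measured by ELISA. Values are averages of triplicate wells from one representative of at least two independent experiments.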

[3] = target: T2, Toll-like receptor 9 (Homo sapiens) (UniProt Q9NR96); experiment: Induction of TLR9-mediated immune stimulation in human PBMC assessed as IL6 production at 2 ug/ml after 24 hrs by luminex multiplex assay (RVb = 0.01 ng/ml)
T2 sequence (whole entry): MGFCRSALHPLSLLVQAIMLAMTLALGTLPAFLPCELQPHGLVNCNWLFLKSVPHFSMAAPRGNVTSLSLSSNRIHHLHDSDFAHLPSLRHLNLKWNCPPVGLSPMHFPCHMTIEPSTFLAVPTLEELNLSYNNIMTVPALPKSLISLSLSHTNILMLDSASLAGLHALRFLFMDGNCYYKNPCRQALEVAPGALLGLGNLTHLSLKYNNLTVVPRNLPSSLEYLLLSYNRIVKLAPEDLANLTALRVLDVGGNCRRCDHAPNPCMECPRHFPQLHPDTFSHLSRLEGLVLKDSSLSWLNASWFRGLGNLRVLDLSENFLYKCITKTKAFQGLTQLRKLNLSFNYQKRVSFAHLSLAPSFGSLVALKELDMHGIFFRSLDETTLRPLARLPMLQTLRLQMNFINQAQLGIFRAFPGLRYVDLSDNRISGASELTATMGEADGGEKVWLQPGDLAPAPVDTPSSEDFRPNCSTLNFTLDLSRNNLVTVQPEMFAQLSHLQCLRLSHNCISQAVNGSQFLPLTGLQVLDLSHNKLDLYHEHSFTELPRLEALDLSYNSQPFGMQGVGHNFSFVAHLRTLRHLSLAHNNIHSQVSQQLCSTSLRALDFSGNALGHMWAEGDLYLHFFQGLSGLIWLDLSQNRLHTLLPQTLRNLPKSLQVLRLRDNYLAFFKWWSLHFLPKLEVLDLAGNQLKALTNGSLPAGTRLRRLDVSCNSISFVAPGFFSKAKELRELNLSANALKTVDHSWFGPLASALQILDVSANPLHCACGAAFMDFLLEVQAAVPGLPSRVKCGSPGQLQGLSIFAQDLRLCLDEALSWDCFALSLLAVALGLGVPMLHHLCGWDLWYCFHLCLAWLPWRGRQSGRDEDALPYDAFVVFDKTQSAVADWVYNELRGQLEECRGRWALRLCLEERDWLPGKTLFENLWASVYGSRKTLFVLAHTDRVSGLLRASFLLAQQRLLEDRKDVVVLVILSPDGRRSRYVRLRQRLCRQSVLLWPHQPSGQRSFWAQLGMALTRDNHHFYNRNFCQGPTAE

[4] = target: T2, Toll-like receptor 9 (Homo sapiens); experiment: Induction of TLR9-mediated immune stimulation in human PBMC assessed as IL6 production at 10 ug/ml after 24 hrs by luminex multiplex assay (RVb = 0.01 ng/ml)
[5] = target: T2, Toll-like receptor 9 (Homo sapiens); experiment: Induction of TLR9-mediated immune stimulation in human PBMC assessed as MIP1alpha production at 10 ug/ml after 24 hrs by luminex multiplex assay (RVb = 0.01 ng/ml)
[6] = target: T2, Toll-like receptor 9 (Homo sapiens); experiment: Induction of TLR9-mediated immune stimulation in human PBMC assessed as MIP1beta production at 2 ug/ml after 24 hrs by luminex multiplex assay (RVb = 0.03 +/- 0.02 ng/ml)
[7] = target: T2, Toll-like receptor 9 (Homo sapiens); experiment: Induction of TLR9-mediated immune stimulation in human PBMC assessed as MIP1beta production at 10 ug/ml after 24 hrs by luminex multiplex assay (RVb = 0.03 +/- 0.02 ng/ml)
[8] = target: T2, Toll-like receptor 9 (Homo sapiens); experiment: Induction of TLR9-mediated immune stimulation in human PBMC assessed as RANTES production at 2 ug/ml after 24 hrs by luminex multiplex assay (RVb = 0.05 +/- 0.04 ng/ml)
[9] = target: T2, Toll-like receptor 9 (Homo sapiens); experiment: Induction of TLR9-mediated immune stimulation in human PBMC assessed as MCP1 production at 2 ug/ml after 24 hrs by luminex multiplex assay (RVb = 0.08 +/- 0.02 ng/ml)

SMILES | Activity [1] | Activity [2] | Activity [3] [ng/mL] | Activity [4] [ng/mL] | Activity [5] [ng/mL] | Activity [6] [ng/mL] | Activity [7] [ng/mL] | Activity [8] [ng/mL] | Activity [9] [ng/mL]
Cc1cn([C@H]2C[C@H](OCCC(O)CCOP(=O)(S)O[C@H]3C[C@H](n4cc(C)c(=O)[nH]c4=O)O[C@@H]3COP(=O)(S)O[C@H]3[C@@H](O)[C@H](n4ccc(N)nc4=O)O[C@@H]3COP(=O)(S)O[C@H]3C[C@H](n4cc(C)c(=O)[nH]c4=O)O[C@@H]3COP(=O)(S)O[C@H]3C[C@H](n4cc(C)c(=O)[nH]c4=O)O[C@@H]3COP(=O)(S)O[C@H]3C[C@H](n4ccc5c(=O)[nH]c(N)nc54)O[C@@H]3COP(=O)(S)O[C@H]3[C@@H](O)[C@H](n4ccc(N)nc4=O)O[C@@H]3COP(=O)(S)O[C@H]3C[C@H](n4cc(C)c(=O)[nH]c4=O)O[C@@H]3COP(=O)(S)O[C@H]3[C@@H](O)[C@H](n4cnc5c(=O)[nH]c(N)nc54)O[C@@H]3COP(=O)(S)O[C@H]3C[C@H](n4cc(C)c(=O)[nH]c4=O)O[C@@H]3COP(=O)(S)O[C@H]3[C@@H](O)[C@H](n4ccc(N)nc4=O)O[C@@H]3COP(=O)(S)O[C@H]3C[C@H](n4cc(C)c(=O)[nH]c4=O)O[C@@H]3CO)[C@@H](COP(=O)(S)O[C@H]3[C@@H](O)[C@H](n4ccc(N)nc4=O)O[C@@H]3COP(=O)(S)O[C@H]3C[C@H](n4cc(C)c(=O)[nH]c4=O)O[C@@H]3COP(=O)(S)O[C@H]3C[C@H](n4cc(C)c(=O)[nH]c4=O)O[C@@H]3COP(=O)(S)O[C@H]3C[C@H](n4ccc5c(=O)[nH]c(N)nc54)O[C@@H]3COP(=O)(S)O[C@H]3[C@@H](O)[C@H](n4ccc(N)nc4=O)O[C@@H]3COP(=O)(S)O[C@H]3C[C@H](n4cc(C)c(=O)[nH]c4=O)O[C@@H]3COP(=O)(S)O[C@H]3[C@@H](O)[C@H](n4cnc5c(=O)[nH]c(N)nc54)O[C@@H]3COP(=O)(S)O[C@H]3C[C@H](n4cc(C)c(=O)[nH]c4=O)O[C@@H]3COP(=O)(S)O[C@H]3[C@@H](O)[C@H](n4ccc(N)nc4=O)O[C@@H]3COP(=O)(S)O[C@H]3C[C@H](n4cc(C)c(=O)[nH]c4=O)O[C@@H]3CO)O2)c(=O)[nH]c1=O (some centres not stated) | Dose-dependent effect | Dose-dependent effect | 0.31 | 0.47 | 0.17 | 0.12 | 0.61 | 0.31 | 0.25
Cc1cn([C@H]2C[C@H](OCC(O)COP(=O)(S)O[C@H]3C[C@H](n4cc(C)c(=O)[nH]c4=O)O[C@@H]3COP(=O)(S)O[C@H]3[C@@H](O)[C@H](n4ccc(N)nc4=O)O[C@@H]3COP(=O)(S)O[C@H]3[C@@H](O)[C@H](n4cnc5c(N)ncnc54)O[C@@H]3COP(=O)(S)O[C@H]3[C@@H](O)[C@H](n4cnc5c(N)ncnc54)O[C@@H]3COP(=O)(S)O[C@H]3[C@@H](O)[C@H](n4ccc(N)nc4=O)O[C@@H]3COP(=O)(S)O[C@H]3[C@@H](O)[C@H](n4ccc(N)nc4=O)O[C@@H]3COP(=O)(S)O[C@H]3[C@@H](O)[C@H](n4cnc5c(N)ncnc54)O[C@@H]3COP(=O)(S)O[C@H]3[C@@H](O)[C@H](n4ccc(N)nc4=O)O[C@@H]3COP(=O)(S)O[C@H]3[C@@H](O)[C@H](n4cnc5c(N)ncnc54)O[C@@H]3COP(=O)(S)O[C@H]3[C@@H](O)[C@H](n4ccc(N)nc4=O)O[C@@H]3COP(=O)(S)O[C@H]3[C@@H](O)[C@H](n4cnc5c(N)ncnc54)O[C@@H]3CO)[C@@H](COP(=O)(S)O[C@H]3[C@@H](O)[C@H](n4ccc(N)nc4=O)O[C@@H]3COP(=O)(S)O[C@H]3[C@@H](O)[C@H](n4cnc5c(N)ncnc54)O[C@@H]3COP(=O)(S)O[C@H]3[C@@H](O)[C@H](n4cnc5c(N)ncnc54)O[C@@H]3COP(=O)(S)O[C@H]3[C@@H](O)[C@H](n4ccc(N)nc4=O)O[C@@H]3COP(=O)(S)O[C@H]3[C@@H](O)[C@H](n4ccc(N)nc4=O)O[C@@H]3COP(=O)(S)O[C@H]3[C@@H](O)[C@H](n4cnc5c(N)ncnc54)O[C@@H]3COP(=O)(S)O[C@H]3[C@@H](O)[C@H](n4ccc(N)nc4=O)O[C@@H]3COP(=O)(S)O[C@H]3[C@@H](O)[C@H](n4cnc5c(N)ncnc54)O[C@@H]3COP(=O)(S)O[C@H]3[C@@H](O)[C@H](n4ccc(N)nc4=O)O[C@@H]3COP(=O)(S)O[C@H]3[C@@H](O)[C@H](n4cnc5c(N)ncnc54)O[C@@H]3CO)O2)c(=O)[nH]c1=O (some centres not stated) |  | Dose-dependent effect | 0.02 | 0.03 | 0.07 | 0.07 | 0.15 | 0.16 | 0.2
